Test results from ChEMBL document CHEMBL1221271, “6-Alkylquinolone-3-carboxylic acid tethered to macrolides synthesis and antimicrobial profile” (2010).
In brackets after ≈: the same amount, converted by molar mass.

How the values were obtained:
Format in all cases: functional
[1] = system: Staphylococcus aureus; experiment: Antimicrobial activity against macrolide, licosamide streptogramin-resistant Staphylococcus aureus 90265/97 by broth microdilution method
How it was run: (§1)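 MIC determined by the standard broth microdilution method; values reported in mg/L. Reference macrolide antibiotics were tested alongside as comparators.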

[2] = system: Staphylococcus aureus; experiment: Antimicrobial activity against Staphylococcus aureus ATCC 13709 by broth microdilution method; how it was run: as §1
[3] = system: Streptococcus pneumoniae; experiment: Antimicrobial activity against Streptococcus pneumoniae SP030 by broth microdilution method
How it was run: (§2)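 Standard broth microdilution assay. Read-out is the minimum inhibitory concentration, reported in mg/L.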

[4] = system: Streptococcus pyogenes; experiment: Antimicrobial activity against Streptococcus pyogenes 3565 by broth microdilution method; how it was run: as §2
[5] = system: Streptococcus pneumoniae; experiment: Antimicrobial activity against Streptococcus pneumoniae 134 GR-M by broth microdilution method; how it was run: as §2
[6] = system: Streptococcus pyogenes; experiment: Antimicrobial activity against Streptococcus pyogenes Finland 2 by broth microdilution method; how it was run: as §1
[7] = system: Streptococcus pneumoniae; experiment: Antimicrobial activity against Streptococcus pneumoniae 58 spain by broth microdilution method; how it was run: as §2
[8] = system: Streptococcus pyogenes; experiment: Antimicrobial activity against Streptococcus pyogenes 166 GR-Micro by broth microdilution method; how it was run: as §2
[9] = system: Haemophilus influenzae; experiment: Antimicrobial activity against Haemophilus influenzae ATCC 49247 by broth microdilution method; how it was run: as §2
[10] = system: Streptococcus pyogenes; experiment: Antimicrobial activity against macrolide-resistant Streptococcus pyogenes Finland 2 by broth microdilution method; how it was run: as §1
[11] = system: Staphylococcus aureus; experiment: Antimicrobial activity against efflux-mediated macrolide-resistant Staphylococcus aureus PK1 by broth microdilution method; how it was run: as §1

| SMILES | MIC [1] [µg/mL] | MIC [2] [µg/mL] | MIC [3] [µg/mL] | MIC [4] [µg/mL] | MIC [5] [µg/mL] | MIC [6] [µg/mL] | MIC [7] [µg/mL] | MIC [8] [µg/mL] | MIC [9] [µg/mL] | MIC [10] [µg/mL] | MIC [11] [µg/mL] |
| --- | --- | --- | --- | --- | --- | --- | --- | --- | --- | --- | --- |
| CCOC(=O)CCCCCOCC#Cc1ccc2c(c1)c(=O)c(C(=O)OCC)cn2CC | > 64 | > 64 | 16 (≈ 36.2 µM) | 8 (≈ 18.1 µM) | 64 (≈ 145 µM) | > 64 | 64 (≈ 145 µM) | > 64 | > 64 | > 64 | > 64 |
| CCn1cc(C(=O)O)c(=O)c2cc(C#CCOCCCCCC(=O)O)ccc21 | > 64 | > 64 | > 64 | > 64 | > 64 | > 64 | > 64 | > 64 | > 64 | – | > 64 |
| CCOC(=O)CCCCOCC#Cc1ccc2c(c1)c(=O)c(C(=O)OCC)cn2CC | > 64 | > 64 | > 64 | > 64 | > 64 | > 64 | > 64 | > 64 | > 64 | – | > 64 |
| CCn1cc(C(=O)O)c(=O)c2cc(C#CCOCCCCC(=O)O)ccc21 | > 64 | > 64 | 1 (≈ 2.69 µM) | 1 (≈ 2.69 µM) | > 64 | 16 (≈ 43.1 µM) | 2 (≈ 5.39 µM) | > 64 | > 64 | 16 (≈ 43.1 µM) | > 64 |
| CC[C@H]1OC(=O)[C@H](C)[C@@H](O[C@H]2C[C@@](C)(OC)[C@@H](OC(=O)CCCCCOCCCc3ccc4c(c3)c(=O)c(C(=O)O)cn4CC)[C@H](C)O2)[C@H](C)[C@@H](O[C@@H]2O[C@H](C)C[C@H](N(C)C)[C@H]2O)[C@](C)(O)C[C@@H](C)CN(C)[C@H](C)[C@@H](O)[C@]1(C)O | 0.25 (≈ 0.223 µM) | 0.25 (≈ 0.223 µM) | < 0.125 | < 0.125 | < 0.125 | < 0.125 | < 0.125 | < 0.125 | 0.5 (≈ 0.446 µM) | – | 0.25 (≈ 0.223 µM) |
| CC[C@H]1OC(=O)[C@H](C)[C@@H](O[C@H]2C[C@@](C)(OC)[C@@H](OC(=O)CCCCCOCCCc3ccc4c(c3)c(=O)c(C(=O)O)cn4CC)[C@H](C)O2)[C@H](C)[C@@H](O[C@@H]2O[C@H](C)C[C@H](N(C)C)[C@H]2O)[C@](C)(O)C[C@@H](C)CN(C)[C@H](C)[C@@H](OC)[C@]1(C)O | 2 (≈ 1.76 µM) | 1 (≈ 0.881 µM) | < 0.125 | < 0.125 | 0.5 (≈ 0.441 µM) | < 0.125 | < 0.125 | 0.5 (≈ 0.441 µM) | 1 (≈ 0.881 µM) | – | 1 (≈ 0.881 µM) |
| CC[C@H]1OC(=O)[C@H](C)[C@@H](O[C@H]2C[C@@](C)(OC)[C@@H](OC(=O)CCCCOCC#Cc3ccc4c(c3)c(=O)c(C(=O)O)cn4CC)[C@H](C)O2)[C@H](C)[C@@H](O[C@@H]2O[C@H](C)C[C@H](N(C)C)[C@H]2O)[C@](C)(O)C[C@@H](C)CN(C)[C@H](C)[C@@H](O)[C@]1(C)O | 4 (≈ 3.63 µM) | 0.5 (≈ 0.454 µM) | < 0.125 | < 0.125 | 0.5 (≈ 0.454 µM) | < 0.125 | < 0.125 | 1 (≈ 0.907 µM) | 1 (≈ 0.907 µM) | – | 0.5 (≈ 0.454 µM) |
| CC[C@H]1OC(=O)[C@H](C)[C@@H](O[C@H]2C[C@@](C)(OC)[C@@H](OC(=O)CCCCOCCCc3ccc4c(c3)c(=O)c(C(=O)O)cn4CC)[C@H](C)O2)[C@H](C)[C@@H](O[C@@H]2O[C@H](C)C[C@H](N(C)C)[C@H]2O)[C@](C)(O)C[C@@H](C)CN(C)[C@H](C)[C@@H](O)[C@]1(C)O | 4 (≈ 3.62 µM) | 0.5 (≈ 0.452 µM) | < 0.125 | < 0.125 | 0.25 (≈ 0.226 µM) | < 0.125 | < 0.125 | 0.25 (≈ 0.226 µM) | 2 (≈ 1.81 µM) | – | 0.5 (≈ 0.452 µM) |
| CC[C@H]1OC(=O)[C@H](C)[C@@H](O[C@H]2C[C@@](C)(OC)[C@@H](OC(=O)CCCCCOCC#Cc3ccc4c(c3)c(=O)c(C(=O)O)cn4CC)[C@H](C)O2)[C@H](C)[C@@H](O[C@@H]2O[C@H](C)C[C@H](N(C)C)[C@H]2O)[C@](C)(OC)C[C@@H](C)C(=O)[C@H](C)[C@@H](O)[C@]1(C)O | 8 (≈ 7.17 µM) | 2 (≈ 1.79 µM) | < 0.125 | < 0.125 | 4 (≈ 3.59 µM) | < 0.125 | < 0.125 | 2 (≈ 1.79 µM) | 16 (≈ 14.3 µM) | – | 2 (≈ 1.79 µM) |
| CC[C@H]1OC(=O)[C@H](C)[C@@H](O[C@H]2C[C@@](C)(OC)[C@@H](OC(=O)CCCCCOCCCc3ccc4c(c3)c(=O)c(C(=O)O)cn4CC)[C@H](C)O2)[C@H](C)[C@@H](O[C@@H]2O[C@H](C)C[C@H](N(C)C)[C@H]2O)[C@](C)(OC)C[C@@H](C)C(=O)[C@H](C)[C@@H](O)[C@]1(C)O | 4 (≈ 3.57 µM) | 2 (≈ 1.79 µM) | < 0.125 | < 0.125 | 1 (≈ 0.893 µM) | < 0.125 | < 0.125 | < 0.125 | 8 (≈ 7.15 µM) | – | 2 (≈ 1.79 µM) |
| CC[C@H]1OC(=O)[C@H](C)[C@@H](O[C@H]2C[C@@](C)(OC)[C@@H](O)[C@H](C)O2)[C@H](C)[C@@H](O[C@@H]2O[C@H](C)C[C@H](N(C)C)[C@H]2O)[C@](C)(O)C[C@@H](C)CN(C)[C@H](C)[C@@H](O)[C@]1(C)O [AZITHROMYCIN] | > 64 | 0.5 (≈ 0.668 µM) | < 0.125 | < 0.125 | > 64 | 16 (≈ 21.4 µM) | > 64 | > 64 | 1 (≈ 1.34 µM) | 16 (≈ 21.4 µM) | > 64 |
| CC[C@H]1OC(=O)[C@H](C)[C@@H](O[C@H]2C[C@@](C)(OC)[C@@H](O)[C@H](C)O2)[C@H](C)[C@@H](O[C@@H]2O[C@H](C)C[C@H](N(C)C)[C@H]2O)[C@](C)(OC)C[C@@H](C)C(=O)[C@H](C)[C@@H](O)[C@]1(C)O [CLARITHROMYCIN] | > 64 | ≤ 0.125 | ≤ 0.125 | ≤ 0.125 | > 64 | 4 (≈ 5.35 µM) | > 64 | > 64 | 8 (≈ 10.7 µM) | 4 (≈ 5.35 µM) | 32 (≈ 42.8 µM) |
| CC[C@H]1OC(=O)[C@H](C)C(=O)[C@H](C)[C@@H](O[C@@H]2O[C@H](C)C[C@H](N(C)C)[C@H]2O)[C@](C)(OC)C[C@@H](C)C(=O)[C@H](C)[C@H]2N(CCCCn3cnc(-c4cccnc4)c3)C(=O)O[C@]12C [TELITHROMYCIN] | < 0.125 | 0.25 (≈ 0.308 µM) | < 0.125 | < 0.125 | 0.25 (≈ 0.308 µM) | 0.5 (≈ 0.616 µM) | 0.25 (≈ 0.308 µM) | 16 (≈ 19.7 µM) | 1 (≈ 1.23 µM) | 0.5 (≈ 0.616 µM) | 0.125 (≈ 0.154 µM) |
